# Measurements from PubChem BioAssay AID588703 (Broad Institute, 2011).
# The source made the active and inactive calls. No rule for the calls is given here.
# Test system: not listed separately
# Test: cytotoxicity toward TWIST-knockdown HMLE CSC-like cells – cell-based, CellTiter-Glo luminescence, dry powder, dose response (AID 588703)
# Details: HMLE_shTWIST viability, CellTiter-Glo luminescence, 72 h
# Summary of the method: (§1)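 System: HMLE_shTWIST stable human breast line, EMT-induced, CSC-like. Input: 1000 cells/well. Buffer or medium: screening medium without serum. Incubation: 72 h compound exposure, dosing 24 h post-seeding. Measured by: CellTiter-Glo luminescence.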
row,SMILES,outcome
1,O=C(COc1ccc(Cl)cc1Cl)N/N=C/c1cnc[nH]1,inactive

# Test system: HMLE_shTWIST viability, CellTiter-Glo luminescence, 72 h
# Test: as above
# Details: not given
# Summary of the method: as §1
row,SMILES,AC50 [µM]
1,CC(C)(C)c1ccc2c(c1)OC(C(=O)N/N=C/c1ccc[nH]1)CO2 (configuration not stated),2.89
2,O=C(COc1ccc(Cl)cc1Cl)N/N=C/c1ccc[nH]1,2.21
3,Cc1cc(Cl)ccc1OCC(=O)N/N=C/c1ccc[nH]1,1.6
4,O=C(N/N=C/c1ccc[nH]1)c1cc2ccccc2o1,0.18
5,O=C(COc1c(Cl)cc(Cl)cc1Cl)N/N=C/c1ccc[nH]1,0.11
6,O=C(COc1cc(Cl)ccc1Cl)N/N=C/c1ccc[nH]1,0.92
